Source: PubChem BioAssay
The list is not random: actives were taken first. Their share in the collection is about 3.5%.
MrgX1 PAM – human MrgX1 positive allosteric modulation, primary screen; MrgX1-HEK293, Fluo-4 calcium flux, FDSS; active compounds read high; B-score at 10 µM; AID 588675; 0.63% of 310,000 active; Q96LB2;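 active = plate-corrected calcium response at least 3 library SD above typical, normal starting fluorescence, not activating the receptor alone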;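 also: compound read alongside a low EC10 to EC30 dose of BAM8-22 agonist; peak minus trough fluorescence over baseline measured at the second addition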
Target sequence (Q96LB2 whole entry, looked up): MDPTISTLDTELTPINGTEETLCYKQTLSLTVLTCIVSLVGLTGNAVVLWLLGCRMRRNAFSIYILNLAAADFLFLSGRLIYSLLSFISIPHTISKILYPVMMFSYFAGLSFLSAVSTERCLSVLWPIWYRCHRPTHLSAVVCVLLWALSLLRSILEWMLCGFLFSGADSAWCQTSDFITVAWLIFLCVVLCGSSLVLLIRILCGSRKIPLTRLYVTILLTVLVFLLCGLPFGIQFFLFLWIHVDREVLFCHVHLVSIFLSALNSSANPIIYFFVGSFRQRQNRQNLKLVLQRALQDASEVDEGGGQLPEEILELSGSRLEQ
RGS4 act – RGS4 potentiation or activation; HEK293 M3R/inducible RGS4, carbachol calcium flux Fluo4; active compounds read low; 0.92% of 310,000 active; B-score at 10 µM;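 active = B-score of the integrated calcium signal more than 4 SD below the library mean, with starting fluorescence not abnormally high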;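 also: negative B-score means reduced calcium response which marks RGS4 activation or potentiation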
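Detection: kinetic calcium fluorescence imaging with Fluo4-AM dye, 2 µM / Material: HEK293 cells with stable M3R and inducible RGS4 / Schedule: recording 10 s baseline at 1 Hz, 100 s post-agonist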
MrgX1 agonist – agonists of human MrgX1 receptor; Q96LB2; MrgX1-HEK293 cells, Fluo-4 calcium fluorescence, agonist mode; active compounds read high; B-score at 10 µM; 0.44% of 310,000 active; AID 588627;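 active = calcium response B-score plate-corrected fluorescence ratio at least 3 library SD, with starting fluorescence B-score inside 5 SD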
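Material: HEK293 cells stably expressing human MrgX1 receptor | Quantity: 15,000 cells per well | Times: Cells plated overnight, dye loaded 0.5 h 37 °C, 0.5 h room temperature | Measured by: Kinetic Fluo-4 NW fluorescence of intracellular calcium | Control set: Positive and negative controls per plate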
RGS4 inh – inhibitors of human RGS4; HEK293 M3R/RGS4 inducible, Fluo-4 calcium flux; active compounds read high; triggered by carbachol at its EC20; 0.45% of 310,000 active; B-score at 10 µM;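 active = B-score, a plate-corrected calcium signal, over three deviations above library mean, with baseline fluorescence within five deviations of library mean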;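 also: RGS4 expression induced by doxycycline in cells with stable M3 receptor; B-score is computed from the integrated fluorescence ratio over baseline after carbachol; higher B-score means a larger calcium signal and so more RGS4 inhibition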
MrgX1 antagonist – human MrgX1 receptor antagonism, primary screen. Q96LB2. MRGX1-HEK293 calcium flux, Fluo-4, BAM8-22 antagonism; active compounds read low. B-score at 10 µM. 1.3% of 310,000 active;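 active = calcium-response B-score plate-corrected more than 3 library SD below zero, starting fluorescence within 5 deviations, no agonist response on first addition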;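 also: peak minus trough fluorescence over baseline after final BAM8-22 challenge near maximal dose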
* hit, by the source's call; i = inactive; / = not tested or not shown.

SMILES | MrgX1 PAM | RGS4 act | MrgX1 agonist | RGS4 inh | MrgX1 antagonist
CO/N=C/C(=N\Nc1cc(OC)cc(OC)c1)C(=O)c1ccccc1 | i | i | i | i | -5.4*
CCn1c(/C=C/c2cc[n+](C)cc2)nc2ccccc21 | i | i | i | i | -5.9*
CCc1nn2c(=O)cc(COc3ccc(/C=C4\C(=N)N5N=C(C)SC5=NC4=O)cc3)nc2s1 | 9.4* | i | i | i | -4.5*
CC(OC(=O)c1ccccc1Br)C(=O)Nc1nc(-c2cccc([N+](=O)[O-])c2)cs1 (configuration not stated) | i | i | i | i | -5.5*
O=C(CS(=O)(=O)c1c[nH]c2ccccc12)Nc1ccc(F)cc1 | i | i | i | i | i
COc1cc(/C=N/n2cc(-c3ccccc3)[nH]c2=S)cc(OC)c1O | 11* | i | i | i | i
Cc1cc(C(=O)N/N=C/c2cccs2)no1 | i | i | 28* | i | i
CC1Cc2ccccc2N1C(=O)CN1CCCCC1 (configuration not stated) | i | i | i | i | i
Cc1[nH]c(=O)[nH]c(=S)c1C(=O)Nc1ccc(Cl)c(Cl)c1 | i | i | i | i | i
CC1Nc2ncnc(N3CCc4ccccc4C3)c2N(Cc2ccc(Br)cc2)C1=O (configuration not stated) | i | -9* | i | i | i
COC(CNC(=O)CN1CCN(Cc2ccc(F)cc2Cl)C1=O)OC | i | i | i | i | i
COc1cc(/C=C2\SC(c3ccc(C)cc3)=NC2=O)ccc1O | i | i | i | i | -5.8*
CCCc1nnc(SCC(=O)Nc2cccc(C(F)(F)F)c2)o1 | i | i | i | i | i
CCN(CC)c1ccc(C=C2C(=O)OC(c3ccccc3)OC2=O)cc1 (configuration not stated) | i | i | 27* | i | i
CCCNC(=O)Cn1c(=O)/c(=C\c2ccc(-c3cccc([N+](=O)[O-])c3)o2)s/c1=C\C(=O)C(C)(C)C | i | i | i | i | -6.8*
O=C(CSCc1ccccc1)N/N=C/c1ccccc1OCc1ccccc1 | i | i | i | i | -5.4*
CC(C)c1ccc(N2C=Nc3ccc(C(C)C)cc3C2)cc1 | i | -7.5* | i | i | i
COc1ccc(OCCn2cc(/C=N/NC(=O)c3ccncc3)c3ccccc32)cc1 | 7.2* | i | i | i | i
CCCNC(=O)c1ccc2c(c1)nc(C)n2-c1cccc(Cl)c1 | i | -7.5* | i | i | i
Cc1nn(C)c(C)c1/C=N/N=C1\CCC2C3CCc4cc(O)ccc4C3CCC12C (configuration not stated) | i | i | i | i | -5.6*
CC(=O)Cc1nsc(NC(=O)c2ccccc2Cl)n1 | i | i | i | i | i
Cc1c(C)c2c(OCC(=O)O)cc3c(c2oc1=O)CCC(C)(C)O3 | i | i | i | i | i
Cc1nn(-c2ccccc2)c(Cl)c1C(=O)N1CCN(c2ncnc3c2cnn3-c2ccccc2)CC1 | i | i | i | i | -7.6*
COc1cc(C2C(C#N)=C(N)N(c3cccnc3)C3=C2C(=O)CC(C)(C)C3)ccc1O (configuration not stated) | i | i | i | i | i
CS(=O)(=O)c1nc(-c2ccco2)cc(C(F)(F)F)n1 | i | -7* | i | i | i
SMILES | MrgX1 PAM | RGS4 act | MrgX1 agonist | RGS4 inh | MrgX1 antagonist
CN(Cc1ccccc1)C(=O)CCn1c(=O)c2cccn2c2cccnc21 | i | i | i | i | i
COc1ccccc1C1(O)C(=O)Nc2ccc(C)cc21 (configuration not stated) | i | i | i | i | i
COc1cccc(CNC23CC4CC(CC(C4)C2)C3)c1OCc1ccccc1 | i | i | i | i | i
CCC1(CC)Cc2ccccc2C(C2=C(O)CC(C)(C)CC2=O)=N1 | i | i | i | i | -4.8*
O=C(O)c1ccc(N/N=C/c2cn(Cc3ccc(F)cc3)c3ccccc23)cc1 | i | i | i | i | i
CN(C)c1ccc(C(CNS(=O)(=O)c2ccc([N+](=O)[O-])cc2)N2CCCC2)cc1 (configuration not stated) | i | i | i | i | i
